Test results: ChEMBL document CHEMBL3526062, “Role of human UDP-glucuronosyltransferases in the biotransformation of the triazoloacridinone and imidazoacridinone antitumor agents C-1305 and C-1311: highly selective substrates for UGT1A10” (Drug Metab Dispos, 2012)

Key:
[1] = tested on: Liver microsome; assay: Drug metabolism in human liver microsomes assessed as metabolite formation treated with C-1305 for 60 mins by ESI-MS/UV-vis spectroscopy in presence of 3 mM UDP-GlcUA; type: ADME; settings: 1 h
Method in brief: (§1)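 Recombinant human UGT1A1 or UGT1A9 (5 μg protein), or single-donor human liver or intestinal microsomes (20 μg), incubated in Tris-HCl pH 7.4 with 5 mM MgCl2, 5 mM saccharolactone, 2% DMSO and 100 or 200 μM substrate. Started with UDP-GlcUA, 60 min at 37°C, in triplicate. Product identified by HPLC with positive-ion ESI-MS and UV/Vis spectra, and confirmed by β-glucuronidase hydrolysis.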

[2] = Drug metabolism in human intestinal microsomes assessed as metabolite formation treated with C-1305 for 60 mins by ESI-MS/UV-vis spectroscopy in presence of 3 mM UDP-GlcUA; type: ADME, Intestine, Microsome; settings: 1 h; method in brief: as §1
[3] = target: T1, UDP-glucuronosyltransferase 1A9 (Homo sapiens, UniProt O60656); assay: Activity of human recombinant UGT1A9 expressed in baculovirus-infected Sf9 cells assessed as enzyme-mediated glucuronidation per mg protein at 235 uM after 60 mins by Michaelis-Menten equation in presence of 3 mM UDP-GlcUA; type: ADME; settings: sf9, 1 h
T1 sequence (O60656 whole entry): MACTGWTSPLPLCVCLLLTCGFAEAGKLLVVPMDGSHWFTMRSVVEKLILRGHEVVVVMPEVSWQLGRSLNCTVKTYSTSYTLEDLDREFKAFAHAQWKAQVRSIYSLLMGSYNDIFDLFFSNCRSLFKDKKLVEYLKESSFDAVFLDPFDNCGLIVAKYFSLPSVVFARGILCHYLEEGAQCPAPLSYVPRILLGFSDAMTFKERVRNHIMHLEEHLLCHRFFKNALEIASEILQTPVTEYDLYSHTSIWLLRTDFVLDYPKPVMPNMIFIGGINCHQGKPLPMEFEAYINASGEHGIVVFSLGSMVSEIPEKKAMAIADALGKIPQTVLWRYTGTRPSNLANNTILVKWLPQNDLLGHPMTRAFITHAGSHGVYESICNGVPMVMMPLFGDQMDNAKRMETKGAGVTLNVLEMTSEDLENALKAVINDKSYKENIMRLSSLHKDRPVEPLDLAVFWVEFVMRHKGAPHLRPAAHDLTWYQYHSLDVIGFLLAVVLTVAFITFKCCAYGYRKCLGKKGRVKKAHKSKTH

[4] = tested on: Liver microsome; assay: Drug metabolism in human liver microsomes assessed as metabolite formation treated with C-1311 for 60 mins by ESI-MS/UV-vis spectroscopy in presence of 3 mM UDP-GlcUA; type: ADME; settings: 1 h
Method in brief: (§2)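 Protein (5 μg UGT1A10 or microsomal) incubated with 0.2 mM substrate and 3 mM UDP-GlcUA, 60 min. HPLC on C18 at 25°C with a 15–80% methanol gradient in 0.05 M ammonium formate pH 3.4 at 1 ml/min. ESI positive-ion MS and UV/Vis spectra taken from the peaks. Glucuronide confirmed by 60 min further treatment with 1000 U E. coli β-glucuronidase.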

[5] = Drug metabolism in human intestinal microsomes assessed as metabolite formation treated with C-1311 for 60 mins by ESI-MS/UV-vis spectroscopy in presence of 3 mM UDP-GlcUA; type: ADME, Intestine, Microsome; settings: 1 h; method in brief: as §2
[6] = target: T2, UDP-glucuronosyltransferase 1A10 (Homo sapiens, UniProt Q9HAW8); assay: Drug metabolism assessed as human recombinant UGT1A10-mediated compound formation treated with C-1311 for 60 mins by ESI-MS/UV-vis spectroscopy in presence of 3 mM UDP-GlcUA; type: ADME; settings: recombinant enzyme, 1 h; method in brief: as §2
T2 sequence (Q9HAW8 whole entry): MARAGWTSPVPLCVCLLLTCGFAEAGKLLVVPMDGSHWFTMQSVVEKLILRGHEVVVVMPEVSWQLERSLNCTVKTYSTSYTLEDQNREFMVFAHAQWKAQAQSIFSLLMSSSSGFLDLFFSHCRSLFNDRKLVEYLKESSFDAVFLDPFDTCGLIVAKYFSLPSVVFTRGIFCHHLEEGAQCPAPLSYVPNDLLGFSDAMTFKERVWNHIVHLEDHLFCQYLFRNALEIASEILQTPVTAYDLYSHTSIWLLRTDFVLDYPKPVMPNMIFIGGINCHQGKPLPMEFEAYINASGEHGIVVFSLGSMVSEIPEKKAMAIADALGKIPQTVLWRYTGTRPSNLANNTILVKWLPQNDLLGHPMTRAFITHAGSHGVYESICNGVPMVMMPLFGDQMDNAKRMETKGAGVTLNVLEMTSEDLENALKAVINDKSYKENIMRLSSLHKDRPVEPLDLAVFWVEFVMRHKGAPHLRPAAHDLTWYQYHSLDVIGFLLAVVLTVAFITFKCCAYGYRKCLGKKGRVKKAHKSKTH

[7] = target: T1, UDP-glucuronosyltransferase 1A9; assay: Drug metabolism assessed as human recombinant UGT1A9-mediated compound formation treated with C-1311 for 60 mins by ESI-MS/UV-vis spectroscopy in presence of 3 mM UDP-GlcUA; type: ADME; settings: recombinant enzyme, 1 h

| Drug metabolism [1] | Drug metabolism [2] | SMILES | Drug metabolism [3] [nmol/min/mg] | Drug metabolism [4] | Drug metabolism [5] | Drug metabolism [6] | Drug metabolism [7] |
| --- | --- | --- | --- | --- | --- | --- | --- |
| metabolite_detected | metabolite_detected | CN(C)CCCNc1ccc2nnn3c4ccc(O)cc4c(=O)c1c23 |  |  |  |  |  |
|  |  | CCN(CC)CCNc1ccc2ncn3c4ccc(O)cc4c(=O)c1c23 [C-1311] | 0.14 | metabolite_detected | metabolite_detected | metabolite_detected | metabolite_detected |
